tested on: Trypanosoma congolense; experiment: Trypanocidal activity against bloodstream form of Trypanosoma congolense IL3000 after 72 hrs by CellTiter-Glo reagent-based luminescence assay; type: functional, organism-based; settings: IL3000, 72 h
Summary of the method: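 BSF parasites maintained daily in HMI-9 medium. Compounds serially diluted 5-fold in HMI-9 from 25 μg/mL to 1.6 ng/mL and incubated with trypanosomes for 72 h. Viability read by luminescence after CellTiter-Glo addition; IC50 calculated from the dilution series. Pentamidine as positive control.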

Row | SMILES | IC50 [µM]
1 | COc1cc([C@@H]2Oc3c(OC)cc(/C=C/C=O)cc3[C@H]2COC(=O)CC(C)C)ccc1O | 2.4
2 | COc1cc([C@@H]2Oc3c(OC)cc(/C=C/COC(C)=O)cc3[C@H]2COC(C)=O)ccc1O | 16.2
3 | COc1cc([C@@H]2Oc3c(OC)cc(/C=C/COC(=O)CC(C)C)cc3[C@H]2COC(=O)CC(C)C)ccc1O | 13.4
4 | COc1cc([C@@H](OC)[C@H](O)COC(=O)CC(C)C)ccc1O | > 25
5 | COc1cc([C@@H]2Oc3c(OC)cc(/C=C/C=O)cc3[C@H]2COC(C)=O)ccc1O | 7.6
6 | COc1cc([C@@H]2Oc3c(OC)cc(C=O)cc3[C@H]2COC(=O)CC(C)C)ccc1O | 19.9
7 | COc1cc(/C=C/COC(=O)CC(C)C)ccc1O | > 25
8 | COc1cc([C@@H](O)[C@H](O)COC(=O)CC(C)C)ccc1O | > 25
9 | COc1cc([C@@H]2Oc3c(OC)cc(C(=O)O)cc3[C@H]2COC(=O)CC(C)C)ccc1O | > 25
10 | C=C(C=O)[C@H](COC(=O)CC(C)C)C(c1ccc(O)c(OC)c1)c1ccc(O)c(OC)c1 | 2.8
11 | COc1cc(C(=O)[C@@H](COC(=O)CC(C)C)Oc2ccc(/C=C/COC(=O)CC(C)C)cc2OC)ccc1O | 9.6
12 | COc1cc(C(=O)[C@H](O)COC(=O)CC(C)C)ccc1O | > 25
13 | COc1cc(C(=O)[C@@H](COC(=O)CC(C)C)c2cc(C=O)cc(OC)c2O)ccc1O | > 25
14 | COc1cc([C@@H](O)[C@@H](COC(=O)CC(C)C)Oc2ccc(/C=C/COC(=O)CC(C)C)cc2OC)ccc1O | 17.4
15 | COc1cc(/C=C/C=O)ccc1O [CONIFERYL ALDEHYDE] | > 25
16 | COc1cc(/C=C/C(=O)O)ccc1O [FERULATE] | > 25
17 | COc1cc(C=O)ccc1O [VANILLIN] | > 25

— ChEMBL document CHEMBL4480459, “Acylated Lignans Isolated from Brachanthemum gobicum and Their Trypanocidal Activity” (J Nat Prod, 2019)
